Assay results taken from PMC4855835 (Chemical communications (Cambridge, England), 2016).

Key:
[1] = tested on: sarcoma osteogenic (Saos-2) cells; assay: Cell viability of Saos-2 cells treated with precursors; assay type: cell-based, human; conditions: for concentration at which Saos-2 cells are inhibited: Fig. 4A and Fig. S6; for inhibitory activity at pH 8.0: hydrolysis of ester bond (Fig. S8)
In short: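 Saos-2 osteosarcoma cells, which overexpress alkaline phosphatase, were exposed to a range of test compound (phosphorylated peptide precursor) concentrations for 48 h. Viability was plotted as log-dose response curves, and IC90 was taken at 48 h. Human marrow stromal HS-5 cells served as the normal-cell comparison.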

[2] = Hydrogelation assay of self-assembly in water upon ALP addition; assay type: physicochemical; conditions: 1 mM, pH 7.4, ALP 3U/mL
In short: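 Self-assembly was screened by hydrogelation: the test compound at 1 mM in water, pH 7.4, was given alkaline phosphatase at 3 U/mL. The resulting state (gel, suspension or increased viscosity) was judged by eye. Nanostructures formed under the same conditions were imaged by TEM after 24 h.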

Static light scattering = assay type: physicochemical; conditions: pH7.4 PBS buffer, before ALP
In short: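 Static light scattering was measured on test compound solutions (12.5–50 µM) in pH 7.4 PBS, before and 24 h after adding alkaline phosphatase (2 U/mL). Scattering angle was 30 degrees; read-out was scattered intensity.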

Saos-2 cells = assay: Saos-2 cell viability with co-incubated ALP inhibitors or cell death inhibitors; assay type: cell-based, human; conditions: 48h; for effect of pan-caspase inhibitor zVAD-fmk on death of treated Saos-2 cells: 1p 20 μM, 2p 50 μM, 3p 20 μM, zVAD-fmk 45 μM; for effect of L-Phe on viability of treated Saos-2 cells / effect of levamisole on viability of treated Saos-2 cells: 1p 50 μM, 3p 50 μM, 2p 200 μM; for effect of L-Phe on viability of treated Saos-2 cells: L-Phe 1 mM; for effect of levamisole on viability of treated Saos-2 cells: levamisole 1 mM; for effect of necroptosis inhibitor Nec-1 on death of treated Saos-2 cells: Nec-1 50 μM
In short: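 Saos-2 cells were treated for 48 h with test compound plus an inhibitor. ALP inhibitors were levamisole 1 mM (tissue-nonspecific ALP) or L-phenylalanine 1 mM (placental ALP), with test compound at 50 or 200 µM. Death-pathway inhibitors were pan-caspase zVAD-fmk 45 µM or Nec-1 50 µM. Read-out was cell viability.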

[3] = tested on: sarcoma osteogenic (Saos-2) cells; conditions: read-out: IC50 of carboplatin; 72 h; cited from earlier work

Compound | concentration at which Saos-2 cells are inhibited [1] | inhibitory activity at pH 8.0 [1] | state of the solution after addition of ALP [2] | aggregation behaviour by SLS at 50 μM (Static light scattering) | effect of pan-caspase inhibitor zVAD-fmk on death of treated Saos-2 cells (Saos-2 cells) | effect of L-Phe on viability of treated Saos-2 cells (Saos-2 cells) | effect of levamisole on viability of treated Saos-2 cells (Saos-2 cells) | effect of necroptosis inhibitor Nec-1 on death of treated Saos-2 cells (Saos-2 cells) | IC50 [3]
CNC(=O)[C@@H](Cc1ccc(OP(=O)(O)O)cc1)NC(=O)[C@@H](Cc1ccccc1)NC(=O)[C@@H](Cc1ccccc1)NC(=O)Cc1ccc2ccccc2c1 [1p] | ≥ 50 µM | remains | turns into a hydrogel | starts to aggregates | only slightly protects | unable to rescue the cells | increases the cell viability | significantly protects | 
NNC(=O)[C@@H](Cc1ccc(OP(=O)(O)O)cc1)NC(=O)[C@@H](Cc1ccccc1)NC(=O)[C@@H](Cc1ccccc1)NC(=O)Cc1ccc2ccccc2c1 [2p] | ≥ 50 µM |  | turns into a hydrogel |  | only slightly protects | unable to rescue the cells | increases the cell viability | significantly protects | 
COC(=O)[C@@H](Cc1ccc(OP(=O)(O)O)cc1)NC(=O)[C@@H](Cc1ccccc1)NC(=O)[C@@H](Cc1ccccc1)NC(=O)Cc1ccc2ccccc2c1 [3p] | ≥ 50 µM | decreases | forms a suspension |  | only slightly protects | unable to rescue the cells | increases the cell viability | significantly protects | 
O=C(Cc1ccc2ccccc2c1)N[C@H](Cc1ccccc1)C(=O)N[C@H](Cc1ccccc1)C(=O)N[C@H](Cc1ccc(OP(=O)(O)O)cc1)C(=O)O [4p] | about 500 μM |  | becomes more viscous |  |  |  |  |  | 
N.N.O=C([O-])C1(C(=O)[O-])CCC1.[Pt+2] [carboplatin] |  |  |  |  |  |  |  |  | 198 µM
